{"source": "paper PMC8099043", "about": "(Pharmacology Research & Perspectives, 2021)", "key": {"[1]": {"system": "rivaroxaban metabolism in rat liver microsomes (RLMs)", "experiment": "Inhibition of rivaroxaban metabolism by naringenin in rat liver microsomes", "type": "in vitro ADME, Sprague–Dawley rat", "details": "RLMs, Lineweaver-Burk plot", "method_in_brief": "(§1)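 Flavonoid test compound and substrate were incubated with rat liver microsomes (1 mg/ml) in 100 mM potassium phosphate, pH 7.4. After 5 min preincubation at 37 °C, 1 mM NADPH (final) started the reaction, which ran 30 min. It was quenched with acetonitrile plus diazepam IS, centrifuged and analysed by UPLC‑MS/MS. IC50 used 10 μM substrate with test compound at 1–100 μM.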"}, "[2]": {"system": "rivaroxaban metabolism in rat liver microsomes", "experiment": "Inhibition of rivaroxaban metabolism by naringenin in rat liver microsomes", "type": "in vitro ADME, Sprague–Dawley rat", "details": "Sprague-Dawley, rat, rat liver microsomes, pH 7.4, probe rivaroxaban (10 μM)", "method_in_brief": "as §1"}, "[3]": {"system": "rat liver microsomes (RLMs)", "experiment": "Michaelis–Menten kinetics of rivaroxaban metabolism in RLMs", "type": "in vitro ADME, Sprague–Dawley rat", "method_in_brief": "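Rat liver microsomes (1 mg/ml, 100 mM potassium phosphate, pH 7.4) were incubated with substrate over nine levels spanning 1–200 μM. Preincubation was 5 min at 37 °C, then 1 mM NADPH (final) started a 30 min reaction. It was stopped with acetonitrile plus diazepam IS, centrifuged, and the supernatant was run on UPLC‑MS/MS (positive ESI, MRM). Km came from a Michaelis–Menten fit; mean ± SD, n = 3.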"}, "[4]": {"type": "in vivo, Sprague–Dawley rat"}, "[5]": {"details": "cited from earlier work"}, "[6]": {"details": "with ticagrelor, rats; cited from earlier work"}, "[7]": {"details": "pre-treatment of rats with naringenin for 2 weeks vs control; cited from earlier work"}, "[8]": {"details": "Control group: rivaroxaban 10 mg/kg oral gavage only, rats, n = 6"}, "[9]": {"details": "pretreatment of rat with naringenin for 14 days"}, "[10]": {"details": "10 mg rivaroxaban in combination with 200 mg ketoconazole once daily"}, "[11]": {"details": "co-administration with rifampicin"}, "[12]": {"details": "single-dose rivaroxaban co-administrated with ritonavir"}}, "note": "Where two headings read alike, the source gives them in different places.", "data": [{"smiles": "O=C1C[C@@H](c2ccc(O)cc2)Oc2cc(O)cc(O)c21", "note": "[naringenin]", "values": [{"measurement": "inhibition type", "setting": "[1]", "result": "mixed inhibition"}, {"measurement": "Ki", "setting": "[1]; rivaroxaban 5-40 μM, naringenin 0-80 μM", "result": 54.9, "unit": "µM"}, {"measurement": "IC50 at 30 min", "setting": "[2]", "result": 38.9, "unit": "µM"}]}, {"smiles": "O=C(NC[C@H]1CN(c2ccc(N3CCOCC3=O)cc2)C(=O)O1)c1ccc(Cl)s1", "note": "[rivaroxaban]", "values": [{"measurement": "Km", "setting": "[3]; read-out: Km of rivaroxaban metabolism, rivaroxaban 1-200 μM", "result": 18.4, "unit": "µM"}, {"measurement": "Vmax of rivaroxaban metabolism", "setting": "[3]; rivaroxaban 1-200 μM", "result": 4.35, "unit": "pmol/min/mg"}, {"measurement": "AUC(0–t)", "setting": "[4]; Control group: rivaroxaban 10 mg/kg oral gavage only, rats (abstract)", "result": "2406.28 ± 519.69", "unit": "µg/h/L"}, {"measurement": "AUC(0–t)", "setting": "[4]; [8]", "result": "2406.28 ± 519.69", "unit": "µg/h/L"}, {"measurement": "AUC(0–∞)", "setting": "[4]; [8]", "result": "2438.52 ± 529.29", "unit": "ng/mL/h"}, {"measurement": "AUC(0–t)", "setting": "[4]; Experimental group: naringenin 10 mg/kg/day for 2 weeks, then rivaroxaban 10 mg/kg oral, rats (abstract)", "result": "4005.04 ± 1172.76", "unit": "µg/h/L"}, {"measurement": "Tmax", "setting": "[4]; male, Sprague-Dawley, rat, plasma, po, 10 mg/kg", "result": "3.4 ± 0.548", "unit": "h"}, {"measurement": "increase of AUC of rivaroxaban, experimental group vs control", "setting": "[4]; [9]", "result": 1.7, "unit": "times"}, {"measurement": "increase of Cmax of rivaroxaban, experimental group vs control", "setting": "[4]; [9]", "result": 1.6, "unit": "times"}, {"measurement": "increase of AUC of rivaroxaban", "setting": "[5]; [10]", "result": 82, "unit": "%"}, {"measurement": "increase of Cmax of rivaroxaban", "setting": "[5]; [10]", "result": 53, "unit": "%"}, {"measurement": "reduction of body clearance rate of rivaroxaban", "setting": "[5]; [10]", "result": 45, "unit": "%"}, {"measurement": "decrease of AUC of rivaroxaban", "setting": "[5]; [11]", "result": 50, "unit": "%"}, {"measurement": "decrease of Cmax of rivaroxaban", "setting": "[5]; [11]", "result": 22, "unit": "%"}, {"measurement": "increase of AUC of rivaroxaban", "setting": "[5]; [12]", "result": 150, "unit": "%"}, {"measurement": "increase of Cmax of rivaroxaban", "setting": "[5]; [12]", "result": 60, "unit": "%"}, {"measurement": "increase of AUC of rivaroxaban", "setting": "[6]", "result": "more than twice"}, {"measurement": "increase of Cmax of rivaroxaban", "setting": "[6]", "result": "more than twice"}]}, {"smiles": "C[C@@H]1CCN(C(=O)CC#N)C[C@@H]1N(C)c1ncnc2[nH]ccc12", "note": "[tofacitinib]", "values": [{"measurement": "increase of AUC of tofacitinib", "setting": "[7]", "result": 1.76, "unit": "fold"}]}]}
